Laboratory results from ChEMBL document CHEMBL1123267, “Synthesis and radioprotective activity of new cysteamine and cystamine derivatives” (J Med Chem, 1986).

Experiments:
Mus musculus [1] = assay: Radioprotective effects in mice when administered i.p. at 50% LD50, 15 min prior to whole body radiation.; type: functional
In short: (§1)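 Mice in groups of 20 were given the compound i.p., dissolved in distilled water. Whole-body irradiation was from a 60Co γ source at 0.65 Gy/min. First dose was the control LD100/30 days (9 Gy males, 9.5 Gy females) or that dose + 2 Gy, then a dose series. Irradiation LD50/30-day was found by the Karber method. DRF = treated LD50/30 ÷ solvent-control LD50/30.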

Mus musculus [2] = assay: Radioprotective effects in mice when administered i.p. at 50% LD50, 2 hr prior to whole body radiation.; type: functional; in short: as §1
[3] = Lethal dose in mice (LD50); type: toxicity, organism-based; conditions: mouse, in vivo
In short: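 Compounds were dissolved in distilled water and the dose range was set in a preliminary study. Five groups of 10 mice then received different doses within that range. LD50 was derived by Probit analysis.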

Mus musculus [4] = assay: Radioprotective effects in mice when administered i.p. at 12.5% LD50, 15 min prior to whole body radiation.; type: functional; in short: as §1
Mus musculus [5] = assay: Compound was tested for radioprotective activity when injected intraperitoneally with a dose equal to one-eighth of its LD50, 15 min before whole-body irradiation.; type: functional; in short: as §1

**Q.** Which DRF (Mus musculus [1]) does the source give for `Br.Br.NCC(=O)NCCSSCCNC(=O)CN` here?
**A.** 1.4

**Q.** What about the DRF (Mus musculus [2]) of the same molecule?
**A.** 1

**Q.** What about the LD50 [3] of the same molecule?
**A.** 1500 mg/kg

**Q.** And the DRF (Mus musculus [4])?
**A.** 1

**Q.** Which results are given for `Br.CC(=O)SCCNC(=O)CCCN`?
**A.** DRF (Mus musculus [1]): 1.1; LD50 [3]: 800 mg/kg; DRF (Mus musculus [4]): 1

**Q.** For `C[C@H](N)C(=O)NCCSSCCNC(=O)[C@@H](C)N.O=C(O)C(F)(F)F.O=C(O)C(F)(F)F`, which DRF (Mus musculus [1]) is on record?
**A.** 1.4

**Q.** What about the DRF (Mus musculus [2]) of the same molecule?
**A.** 1.1

**Q.** What about the LD50 [3] of the same molecule?
**A.** 1200 mg/kg

**Q.** And the DRF (Mus musculus [4])?
**A.** 1

**Q.** With `Br.Br.NCCCC(=O)NCCSSCCNC(=O)CCCN` as the molecule, how does the DRF (Mus musculus [1]) read?
**A.** 1

**Q.** And the DRF (Mus musculus [2])?
**A.** 1

**Q.** What about the LD50 [3] of the same molecule?
**A.** 300 mg/kg

**Q.** And the DRF (Mus musculus [4])?
**A.** 1

**Q.** What does the source list for `Br.CC(=O)SCCNC(=O)CCN`?
**A.** DRF (Mus musculus [1]): 1; DRF (Mus musculus [2]): 1; LD50 [3]: 400 mg/kg; DRF (Mus musculus [4]): 1

**Q.** For `Br.Br.NCCC(=O)NCCSSCCNC(=O)CCN`, which DRF (Mus musculus [1]) is on record?
**A.** 1

**Q.** What about the DRF (Mus musculus [2]) of the same molecule?
**A.** 1

**Q.** And the LD50 [3]?
**A.** 350 mg/kg

**Q.** What about the DRF (Mus musculus [4]) of the same molecule?
**A.** 1

**Q.** For `CC(=O)SCCN.Cl`, which DRF (Mus musculus [1]) is on record?
**A.** 1.05

**Q.** What about the DRF (Mus musculus [2]) of the same molecule?
**A.** 1.05

**Q.** What about the LD50 [3] of the same molecule?
**A.** 500 mg/kg

**Q.** What about the DRF (Mus musculus [4]) of the same molecule?
**A.** 1

**Q.** For `Br.CC(=O)SCCNC(=O)CN`, which DRF (Mus musculus [1]) is on record?
**A.** 1.4

**Q.** What about the DRF (Mus musculus [2]) of the same molecule?
**A.** 1

**Q.** What about the LD50 [3] of the same molecule?
**A.** 1500 mg/kg

**Q.** And the DRF (Mus musculus [4])?
**A.** 1

**Q.** With `NCC(=O)NCCSSCCNC(=O)CN.O=C(O)C(F)(F)F.O=C(O)C(F)(F)F` as the molecule, how does the DRF (Mus musculus [1]) read?
**A.** 1.55

**Q.** And the DRF (Mus musculus [2])?
**A.** 1.1

**Q.** And the LD50 [3]?
**A.** 1500 mg/kg

**Q.** What about the DRF (Mus musculus [4]) of the same molecule?
**A.** 1.2

**Q.** Which results are given for `NCC(=O)NCCSC(=O)C(Cl)(Cl)Cl.O=C(O)C(F)(F)F`?
**A.** DRF (Mus musculus [1]): 1.05; DRF (Mus musculus [2]): 1; DRF (Mus musculus [5]): 1; LD50 [3]: 700 mg/kg

**Q.** Which DRF (Mus musculus [1]) does the source give for `Br.CC(=O)SCCNC(=O)[C@H](C)N` here?
**A.** 1.4

**Q.** And the DRF (Mus musculus [2])?
**A.** 1.2

**Q.** What about the LD50 [3] of the same molecule?
**A.** 1500 mg/kg

**Q.** What about the DRF (Mus musculus [4]) of the same molecule?
**A.** 1

**Q.** With `NCC(=O)NCCSC(=O)C(Cl)Cl.O=C(O)C(F)(F)F` as the molecule, how does the DRF (Mus musculus [1]) read?
**A.** 1.1

**Q.** And the DRF (Mus musculus [2])?
**A.** 1

**Q.** What about the LD50 [3] of the same molecule?
**A.** 800 mg/kg

**Q.** And the DRF (Mus musculus [4])?
**A.** 1

**Q.** Which DRF (Mus musculus [1]) does the source give for `CC(=O)SCCNC(=O)[C@H](C)N.O=C(O)C(F)(F)F` here?
**A.** 1.4

**Q.** And the DRF (Mus musculus [2])?
**A.** 1

**Q.** And the LD50 [3]?
**A.** 1250 mg/kg

**Q.** And the DRF (Mus musculus [4])?
**A.** 1

**Q.** Which results are given for `Br.CC(C)(C)C(=O)SCCNC(=O)CN`?
**A.** DRF (Mus musculus [1]): 1.05; DRF (Mus musculus [2]): 1; LD50 [3]: 1200 mg/kg; DRF (Mus musculus [4]): 1

**Q.** With `CC(=O)SCCNC(=O)CN.O=C(O)C(F)(F)F` as the molecule, how does the DRF (Mus musculus [1]) read?
**A.** 1.4

**Q.** And the DRF (Mus musculus [2])?
**A.** 1

**Q.** And the LD50 [3]?
**A.** 1500 mg/kg

**Q.** And the DRF (Mus musculus [4])?
**A.** 1

**Q.** With `Br.CC(=O)NCCSC(=O)CN` as the molecule, how does the DRF (Mus musculus [1]) read?
**A.** 1.1

**Q.** What about the DRF (Mus musculus [2]) of the same molecule?
**A.** 1

**Q.** And the LD50 [3]?
**A.** 600 mg/kg

**Q.** And the DRF (Mus musculus [4])?
**A.** 1

**Q.** For `CC(=O)NCCSC(=O)CN.O=C(O)C(F)(F)F`, which DRF (Mus musculus [1]) is on record?
**A.** 1.2

**Q.** And the DRF (Mus musculus [2])?
**A.** 1

**Q.** And the LD50 [3]?
**A.** 1000 mg/kg

**Q.** What about the DRF (Mus musculus [4]) of the same molecule?
**A.** 1

**Q.** What does the source list for `NCCCNCCSP(=O)(O)O` [AMIFOSTINE]?
**A.** DRF (Mus musculus [1]): 2.7; DRF (Mus musculus [2]): >1.3; LD50 [3]: 950 mg/kg; DRF (Mus musculus [4]): 1.5

**Q.** For `Br.Br.C[C@H](N)C(=O)NCCSSCCNC(=O)[C@@H](C)N`, which DRF (Mus musculus [1]) is on record?
**A.** 1

**Q.** And the DRF (Mus musculus [2])?
**A.** 1

**Q.** What about the LD50 [3] of the same molecule?
**A.** 800 mg/kg

**Q.** What about the DRF (Mus musculus [4]) of the same molecule?
**A.** 1

**Q.** What does the source list for `NCC(=O)NCCSC(=O)CCl.O=C(O)C(F)(F)F`?
**A.** DRF (Mus musculus [1]): 1; DRF (Mus musculus [2]): 1; LD50 [3]: 550 mg/kg; DRF (Mus musculus [4]): 1

**Q.** With `Br.CCC(=O)SCCNC(=O)CN` as the molecule, how does the DRF (Mus musculus [1]) read?
**A.** 1.2

**Q.** What about the DRF (Mus musculus [2]) of the same molecule?
**A.** 1

**Q.** And the LD50 [3]?
**A.** 1500 mg/kg

**Q.** And the DRF (Mus musculus [4])?
**A.** 1
